According to publication PMC3866226 (Molecular pharmaceutics, 2013):
Where “and” joins values, the source holds several entries; their conditions need not be identical. Equal entries are not always repeated. Entries after “also recorded” stand apart in the source; their conditions may differ. Bridge positions count the residues as written; N and C are the ends. Square brackets hold non-standard residues; d marks the D form. Peptide text beside a SMILES is read from it.

How the values were obtained:
B16/F1 melanoma cells [1] = experiment: Cellular efflux; assay type: cell-based, murine; conditions: loaded 2 h at 25 °C, then 2 h of incubation in the culture medium
In short: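 B16/F1 cells were seeded at 2.5×10^5/well and grown overnight at 37 °C. They were loaded with radiopeptide for 2 h at 25 °C and rinsed twice with ice-cold PBS. Release into culture medium was then monitored. At 20, 40, 60, 90 and 120 min, surface-bound and intracellular radioactivity were collected separately and gamma-counted.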

[2] = test system: B16/F1 melanoma-bearing C57 mice; experiment: Effect of L-lysine co-injection on renal and tumor uptake; assay type: in vivo, mouse; conditions: 2 h post-injection, 15 mg L-lysine
In short: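 Groups of 4 tumour-bearing C57 mice received 0.037 MBq radiopeptide mixed with 15 mg L-lysine via injection. Mice were killed at 2 h, and tumours and organs were weighed and gamma-counted. Uptake with versus without L-lysine was compared by unpaired Student's t-test, significance p<0.05.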

[3] = test system: B16/F1 melanoma-bearing C57 mice; experiment: Urinary metabolites by radio-HPLC; assay type: in vivo, mouse; conditions: urine at 2 h post-injection of ~3.7 MBq via tail vein
[4] = Biodistribution in B16/F1 melanoma-bearing C57 mice; assay type: in vivo, mouse; conditions: female, C57, mouse, iv, 0.037 MBq, total radioactivity
In short: (§1)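 Female C57 mice bore subcutaneous right-flank tumours from 1×10^6 B16/F1 cells (~0.2 g at 10 days). Radiopeptide, 0.037 MBq in pH 7.4 saline, went in via tail vein. Groups of 4 were killed at 0.5, 2, 4 and 24 h; tumours and organs were weighed and gamma-counted. Blood was taken as 6.5% body weight. Blockade: co-injected 10 µg (6.1 nmol) unlabeled NDP-MSH, 2 h. Results as %ID/g or %ID, mean ± SD, n=4.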

[5] = test system: B16/F1 melanoma-bearing C57 mice; experiment: as above; assay type: in vivo, mouse
In short: as §1

[6] = test system: B16/F1 melanoma-bearing C57 mice; experiment: Melanoma imaging by small animal SPECT/CT; assay type: in vivo, mouse; conditions: 2 h post-injection of 7.4 MBq via tail vein
B16/F1 melanoma cells [7] = experiment: Cellular internalization; assay type: cell-based, murine; conditions: after 20 min of incubation at 25 °C, acid wash pH 4.5, n=3
In short: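 Cells at 2.5×10^5/well were grown overnight at 37 °C and washed with binding medium (MEM, 25 mM HEPES pH 7.4, 0.2% BSA, 0.3 mM 1,10-phenanthroline). They were incubated at 25 °C with ~200,000 cpm HPLC-purified radiopeptide for 20–120 min (n=3). Membrane-bound activity was stripped with 40 mM sodium acetate pH 4.5/0.9% NaCl/0.2% BSA. Cells were lysed in 1 N NaOH for 5 min; both fractions were gamma-counted.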

Reduction of renal uptake by L-lysine co-injection ([2]; versus without L-lysine): 55% and 40–50%
Remained intact in the urine [3]: Approximately 70%
Transformed to a more hydrophobic compound in the urine [3]: 30%
tissue uptake at 0.5 h ([4]; blood): 15.9 ± 3.97 %ID/g
tissue uptake at 2 h ([4]; blood): 0.44 ± 0.13 %ID/g
tissue uptake at 4 h ([4]; blood): 0.55 ± 0.41 %ID/g
tissue uptake at 24 h ([4]; blood): 0.4 ± 0.21 %ID/g
tissue uptake at 0.5 h ([4]; bone): 1.66 ± 0.1 %ID/g
tissue uptake at 2 h ([4]; bone): 0.46 ± 0.11 %ID/g
tissue uptake at 4 h ([4]; bone): 0.39 ± 0.12 %ID/g
tissue uptake at 24 h ([4]; bone): 0.23 ± 0.09 %ID/g
tissue uptake at 0.5 h ([4]; brain): 0.14 ± 0.04 %ID/g
tissue uptake at 2 h ([4]; brain): 0.03 ± 0.01 %ID/g
tissue uptake at 4 h ([4]; brain): 0.02 ± 0.01 %ID/g
tissue uptake at 24 h ([4]; brain): 0.03 ± 0.01 %ID/g
tissue uptake at 0.5 h ([4]; heart): 1.86 ± 0.21 %ID/g
tissue uptake at 2 h ([4]; heart): 0.29 ± 0.08 %ID/g
tissue uptake at 4 h ([4]; heart): 0.19 ± 0.05 %ID/g
tissue uptake at 24 h ([4]; heart): 0.12 ± 0.02 %ID/g
tissue uptake dose at 0.5 h ([4]; intestines): 1.73 ± 0.17 %ID
tissue uptake dose at 2 h ([4]; intestines): 0.84 ± 0.2 %ID
tissue uptake dose at 4 h ([4]; intestines): 0.72 ± 0.18 %ID
tissue uptake dose at 24 h ([4]; intestines): 0.48 ± 0.13 %ID
tissue uptake at 0.5 h ([4]; kidneys): 145 ± 24.6 %ID/g
tissue uptake at 2 h ([4]; kidneys): 135 ± 23.6 %ID/g
tissue uptake at 4 h ([4]; kidneys): 106 ± 27.7 %ID/g
tissue uptake at 24 h ([4]; kidneys): 46.8 ± 14.8 %ID/g
tissue uptake at 0.5 h ([4]; liver): 2.09 ± 0.04 %ID/g
tissue uptake at 2 h ([4]; liver): 1.62 ± 0.14 %ID/g
tissue uptake at 4 h ([4]; liver): 2.01 ± 0.39 %ID/g
tissue uptake at 24 h ([4]; liver): 1.03 ± 0.1 %ID/g
tissue uptake at 0.5 h ([4]; lung): 4.27 ± 0.27 %ID/g
tissue uptake at 2 h ([4]; lung): 0.51 ± 0.37 %ID/g
tissue uptake at 4 h ([4]; lung): 0.39 ± 0.24 %ID/g
tissue uptake at 24 h ([4]; lung): 0.23 ± 0.04 %ID/g
tissue uptake at 0.5 h ([4]; muscle): 0.8 ± 0.38 %ID/g
tissue uptake at 2 h ([4]; muscle): 0.15 ± 0.05 %ID/g
tissue uptake at 4 h ([4]; muscle): 0.07 ± 0.02 %ID/g
tissue uptake at 24 h ([4]; muscle): 0.52 ± 0.1 %ID/g
tissue uptake at 0.5 h ([4]; pancreas): 0.83 ± 0.4 %ID/g
tissue uptake at 2 h ([4]; pancreas): 0.11 ± 0.04 %ID/g
tissue uptake at 4 h ([4]; pancreas): 0.09 ± 0.05 %ID/g
tissue uptake at 24 h ([4]; pancreas): 0.13 ± 0.07 %ID/g
tissue uptake at 0.5 h ([4]; skin): 3.99 ± 0.42 %ID/g
tissue uptake at 2 h ([4]; skin): 0.5 ± 0.19 %ID/g
tissue uptake at 4 h ([4]; skin): 0.27 ± 0.13 %ID/g
tissue uptake at 24 h ([4]; skin): 1.01 ± 0.31 %ID/g
tissue uptake at 0.5 h ([4]; spleen): 1.04 ± 0.33 %ID/g
tissue uptake at 2 h ([4]; spleen): 0.48 ± 0.2 %ID/g
tissue uptake at 4 h ([4]; spleen): 0.47 ± 0.18 %ID/g
tissue uptake at 24 h ([4]; spleen): 0.19 ± 0.13 %ID/g
tissue uptake at 0.5 h ([4]; stomach): 1.87 ± 0.21 %ID/g
tissue uptake at 2 h ([4]; stomach): 0.67 ± 0.16 %ID/g
tissue uptake at 4 h ([4]; stomach): 0.7 ± 0.23 %ID/g
tissue uptake at 24 h ([4]; stomach): 0.21 ± 0.04 %ID/g
tissue to tissue ratio at 2 h ([4]; tumor / blood): 42.7
tissue to tissue ratio at 4 h ([4]; tumor / blood): 25.2
tissue to tissue ratio at 24 h ([4]; tumor / blood): 14.6
tissue to tissue ratio at 0.5 h ([4]; tumor / kidneys): 0.1
tissue to tissue ratio at 2 h ([4]; tumor / kidneys): 0.14
tissue to tissue ratio at 4 h ([4]; tumor / kidneys): 0.13
tissue to tissue ratio at 24 h ([4]; tumor / kidneys): 0.12
tissue to tissue ratio at 0.5 h ([4]; tumor / lung): 3.41
tissue to tissue ratio at 2 h ([4]; tumor / lung): 36.8
tissue to tissue ratio at 4 h ([4]; tumor / lung): 35.5
tissue to tissue ratio at 24 h ([4]; tumor / lung): 25.4
tissue uptake at 0.5 h ([4]; tumor): 14.6 ± 5.31 %ID/g
tissue uptake at 2 h ([4]; tumor): 18.8 ± 5.13 %ID/g
tissue uptake at 4 h ([4]; tumor): 13.8 ± 3.1 %ID/g
tissue uptake at 24 h ([4]; tumor): 5.84 ± 0.5 %ID/g
tissue to tissue ratio at 0.5 h ([4]; tumor/liver): 6.97
tissue to tissue ratio at 2 h ([4]; tumor/liver): 11.6
tissue to tissue ratio at 4 h ([4]; tumor/liver): 6.89
tissue to tissue ratio at 24 h ([4]; tumor/liver): 5.67
tissue to tissue ratio at 0.5 h ([4]; tumor/muscle): 18.2
tissue to tissue ratio at 2 h ([4]; tumor/muscle): 125
tissue to tissue ratio at 4 h ([4]; tumor/muscle): 198
tissue to tissue ratio at 24 h ([4]; tumor/muscle): 11.2
dose excreted at 0.5 h ([4]; urine): 28.6 ± 8.85%
dose excreted at 2 h ([4]; urine): 54.8 ± 5.65%
dose excreted at 4 h ([4]; urine): 61.2 ± 5.56%
dose excreted at 24 h ([4]; urine): 82.2 ± 4.69%
Uptake ratio Tumor/Blood ([5]; 0.5 h post-injection): 0.91
Uptake ratio Tumor/Blood ([5]; 2 h post-injection, NDP blockade): 5.70
Structure (SMILES): CC(C)[C@H](NC(=O)[C@@H]1CCCN1C(=O)[C@H](CCCNC(=N)N)NC(=O)[C@H](CS)NC(=O)[C@H](Cc1c[nH]c2ccccc12)NC(=O)[C@H](CCCNC(=N)N)NC(=O)[C@@H](Cc1ccccc1)NC(=O)[C@H](Cc1c[nH]cn1)NC(=O)[C@H](CCC(=O)O)NC(=O)[C@H](CS)NC(=O)[C@H](CS)NC(=O)[C@H](CCCCN)NC(=O)[C@@H]1CC(=O)N[C@@H](CCCNC(=N)N)C(=O)N[C@@H]([C@@H](C)O)C(=O)N[C@@H](CC(=O)O)C(=O)N[C@H](Cc2ccc(O)cc2)C(=O)N1)C(N)=O [^99mTc-RTD-Lys-(Arg^11)CCMSH, metal not drawn] (RTD[dY]DKCCEH[dF]RWCRPV-NH2; lactam N-5)
Activity remained inside the cells (cellular efflux) (B16/F1 melanoma cells [1]): 75%
Effect of L-lysine co-injection on tumor uptake ([2]; p>0.05): didn't affect the tumor uptake; also recorded: without affecting their tumor uptake
Visualization of flank B16/F1 melanoma lesions by SPECT/CT [6]: clearly visualized
Activity internalized in the cells (B16/F1 melanoma cells [7]): Approximately 71%
